The subject of series [1] is Staphylococcus aureus. Kind of series: Antibacterial activity against Staphylococcus aureus ATCC 29213 by broth microdilution method. In kind it is functional. In general terms: Broth dilution looks for growth in wells or tubes with falling amounts of substance.
Series [2] in a line: Antibacterial activity against Staphylococcus aureus Mu50 ATCC 700699 by broth microdilution method. In kind it is functional, Staphylococcus aureus subsp. aureus Mu50.
Series [3] concerns Staphylococcus aureus. Kind of series: Antibacterial activity against methicillin-resistant Staphylococcus aureus MRSA M923 by broth microdilution method. It is filed as functional.
The test system of series [4] is Staphylococcus aureus. Kind of series: Antibacterial activity against methicillin-resistant Staphylococcus aureus MRSA 433 by broth microdilution method. In kind it is functional.
For series [5], the system named is Staphylococcus aureus. Kind of series: Antibacterial activity against methicillin-resistant Staphylococcus aureus MRSA F511 by broth microdilution method. It is filed as functional.
For series [6], the system named is Staphylococcus aureus. Kind of series: Antibacterial activity against linezolid-sensitive methicillin-resistant Staphylococcus aureus by broth microdilution method. It is filed as functional.
In series [7] the test system is Staphylococcus epidermidis. Kind of series: Antibacterial activity against linezolid-resistant methicillin-resistant Staphylococcus epidermidis by broth microdilution method. It is filed as functional.
The test system of series [8] is HepG2. Kind of series: Cytotoxicity against human HepG2 cells at 25 ug/ml after 48 hrs by presto-blue staining-based assay. In kind it is cell-based. The conditions noted are these: hepg2, 48 h. An outline of the steps: (§1)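 HepG2 cells were grown in DMEM with 10% heat-inactivated FBS, 2 mM L-glutamine and penicillin/streptomycin. They were seeded at 40,000 cells/cm² on collagen-coated wells and treated two days later with enantiomers at 25–100 µg/ml (in DMSO) for 48 h. PrestoBlue resazurin was read after 1 h at 37 °C as absorbance at 570 nm against 600 nm. Data are mean ± SEM of 3 experiments in triplicate; Student's t test.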

The test system of series [9] is HepG2. Kind of series: Cytotoxicity against human HepG2 cells at 50 to 100 ug/ml after 48 hrs by presto-blue staining-based assay. The settings on record: hepg2, 48 h. It is filed as cell-based. The procedure, abridged:
as §1

In series [10] the test system is HepG2. Kind of series: Cytotoxicity against human HepG2 cells at 25 to 100 ug/ml after 48 hrs by presto-blue staining-based assay. It is filed as cell-based. The settings on record: hepg2, 48 h. An outline of the steps:
as §1

In series [11] the test system is HepG2. Kind of series: Cytotoxicity against human HepG2 cells at 100 ug/ml after 48 hrs by presto-blue staining-based assay. It is filed as cell-based. The conditions noted are these: hepg2, 48 h. An outline of the steps:
as §1

In brackets after ≈: the same amount, converted by molar mass.

Regarding `Cc1noc(-c2ccc(N3CC(CNC(N)=S)OC3=O)cc2F)n1` (racemic), the MIC (in the series with Staphylococcus aureus [1]; in series [2]; in the series with Staphylococcus aureus [3]; in the series with Staphylococcus aureus [4]; in the series on Staphylococcus aureus [5]) was more than 50 µg/mL each time.
Turning to `CNC(=S)NCC1CN(c2ccc(-c3nc(C)no3)cc2)C(=O)O1` (racemic), the MIC (commonly the smallest concentration in the dilution series that meets the test's criterion for growth inhibition) against Staphylococcus aureus [1] came to 6.25 µg/mL (≈ 18 µM); in series [2], 1.6 µg/mL (≈ 4.61 µM); in the series on Staphylococcus aureus [3], 6.25 µg/mL (≈ 18 µM); against Staphylococcus aureus [4], 3.12 µg/mL (≈ 9 µM); in the series with Staphylococcus aureus [5], 6.25 µg/mL (≈ 18 µM).
With `CNC(=S)NCC1CN(c2ccc(-c3nc(C)no3)c(F)c2)C(=O)O1` (racemic), the MIC in the series on Staphylococcus aureus [1] was determined as 6.25 µg/mL (≈ 17.1 µM); in series [2] it was 1.6 µg/mL (≈ 4.38 µM); in the series on Staphylococcus aureus [3], 6.25 µg/mL (≈ 17.1 µM); with Staphylococcus aureus [4], 3.12 µg/mL (≈ 8.55 µM); against Staphylococcus aureus [5], 6.25 µg/mL (≈ 17.1 µM).
In the case of `CNC(=S)NC[C@H]1CN(c2ccc(-c3nc(C)no3)cc2)C(=O)O1`, the MIC was 0.5 µg/mL (≈ 1.44 µM) against Staphylococcus aureus [6] and 8 µg/mL (≈ 23 µM) in series [7]. For the same compound, the Activity result is recorded as “Toxic” in the series with HepG2 [8] and “Non-toxic” in the series with HepG2 [9].
For the compound `Cc1noc(-c2ccc(N3CC(CNC(N)=S)OC3=O)cc2)n1` (racemic), the minimum inhibitory concentration (MIC) in the series with Staphylococcus aureus [1] was more than 50 µg/mL; in [2], more than 50 µg/mL; against Staphylococcus aureus [3] it was more than 50 µg/mL; with Staphylococcus aureus [4] it was more than 50 µg/mL; against Staphylococcus aureus [5] it was 50 µg/mL (≈ 150 µM).
Take `CNC(=S)NC[C@H]1CN(c2ccc(-c3nc(C)no3)c(F)c2)C(=O)O1`: the Activity result in the series with HepG2 [10] is “Toxic”.
Regarding `Cc1noc(-c2ccc(N3CC(CN=C=S)OC3=O)cc2F)n1` (racemic), the MIC (against Staphylococcus aureus [1]; in [2]; against Staphylococcus aureus [3]; against Staphylococcus aureus [4]; in the series with Staphylococcus aureus [5]) was more than 50 µg/mL each time.
With `C=C1CN(c2ccc(-c3nc(C)no3)c(F)c2)C(=O)O1`, the MIC (against Staphylococcus aureus [1]; in [2]; in the series with Staphylococcus aureus [3]; in the series with Staphylococcus aureus [4]; in the series with Staphylococcus aureus [5]) was more than 50 µg/mL each time.
Turning to `Cc1noc(-c2ccc(N3CC(Cn4ccnn4)OC3=O)cc2F)n1` (racemic), the MIC against Staphylococcus aureus [1] was 25 µg/mL (≈ 72.6 µM); in [2], 1.6 µg/mL (≈ 4.65 µM); against Staphylococcus aureus [3] it was 25 µg/mL (≈ 72.6 µM); against Staphylococcus aureus [4], 6.25 µg/mL (≈ 18.2 µM); in the series on Staphylococcus aureus [5], 12.5 µg/mL (≈ 36.3 µM).
As to `CC(=O)NC[C@H]1CN(c2ccc(N3CCOCC3)c(F)c2)C(=O)O1` [LINEZOLID], the MIC in the series with Staphylococcus aureus [3] and with Staphylococcus aureus [5] was 3.12 µg/mL (≈ 9.26 µM) in each case. The same compound gave an Activity with HepG2 [11] of 20%.
Consider `Cc1noc(-c2ccc(N3CC(Cn4ccnn4)OC3=O)cc2)n1` (racemic), for which the MIC was determined as 25 µg/mL (≈ 76.6 µM) against Staphylococcus aureus [1]; 3.12 µg/mL (≈ 9.58 µM) in series [2]; 25 µg/mL (≈ 76.6 µM) in the series with Staphylococcus aureus [3]; 12.5 µg/mL (≈ 38.3 µM) in the series on Staphylococcus aureus [4]; 12.5 µg/mL (≈ 38.3 µM) in the series with Staphylococcus aureus [5].
In the case of `CNC(=S)NC[C@@H]1CN(c2ccc(-c3nc(C)no3)c(F)c2)C(=O)O1`, in the series on HepG2 [10], the Activity entry was “Toxic”.
Regarding `C=C1CN(c2ccc(-c3nc(C)no3)cc2)C(=O)O1`, the MIC (with Staphylococcus aureus [1]; in series [2]; against Staphylococcus aureus [3]; against Staphylococcus aureus [4]; against Staphylococcus aureus [5]) was more than 50 µg/mL throughout.
Regarding `Cc1noc(-c2ccc(N3CC(CN=C=S)OC3=O)cc2)n1` (racemic), the MIC in the series with Staphylococcus aureus [1] was more than 50 µg/mL; in series [2] it was more than 50 µg/mL; in the series on Staphylococcus aureus [3] it was more than 50 µg/mL; in the series on Staphylococcus aureus [4], more than 50 µg/mL; in the series on Staphylococcus aureus [5] it was 50 µg/mL (≈ 158 µM).
